SMILES strings stand for the structures. Calls of active or inactive are those of the source. The rule behind the calls is not given here.

The target in test [1] is T1, Peroxisome proliferator-activated receptor alpha (Homo sapiens) (UniProt Q07869).
T1 sequence (whole entry): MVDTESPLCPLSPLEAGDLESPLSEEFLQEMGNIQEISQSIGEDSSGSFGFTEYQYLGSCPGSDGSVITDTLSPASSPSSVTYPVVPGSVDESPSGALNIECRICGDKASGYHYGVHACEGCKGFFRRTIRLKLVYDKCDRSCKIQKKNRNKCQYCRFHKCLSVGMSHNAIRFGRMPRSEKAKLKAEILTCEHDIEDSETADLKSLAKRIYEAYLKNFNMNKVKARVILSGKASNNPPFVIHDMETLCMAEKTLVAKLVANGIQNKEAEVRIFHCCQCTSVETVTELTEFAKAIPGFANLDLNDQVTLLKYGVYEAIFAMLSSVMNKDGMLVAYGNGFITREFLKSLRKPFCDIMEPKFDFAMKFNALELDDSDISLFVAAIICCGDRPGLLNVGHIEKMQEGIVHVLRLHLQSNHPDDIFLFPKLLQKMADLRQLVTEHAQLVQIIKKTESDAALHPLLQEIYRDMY
Put plainly: Agonist activity at human PPARalpha expressed in MCF7 cells transfected with co-activator TIF2 by luciferase reporter gene assay at 1 uM. In kind it is functional, cell-based. An outline of the steps:
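MCF-7 cells grown overnight in phenol red-free DMEM with 5% charcoal-treated FBS. Transfected with DOTAP liposomes carrying human ACO PPRE-luciferase reporter, wild-type hPPARalpha and full-length TIF2. Ligand or DMSO added 4 h after transfection, with medium topped up with charcoal-treated FBS. Cells lysed 16 h later. Luciferase normalized to protein, relative to DMSO-treated cells without overexpression; mean ± SD, n = 3-6.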

For test [2], the system named is Rattus norvegicus. Put plainly: Reduction in food intake in Wistar rat at 0.03 to 3 mg/kg, ip.
For test [3], the target named is T2, Peroxisome proliferator-activated receptor alpha (Homo sapiens, UniProt Q07869).
T2 sequence (Q07869 whole entry): T1 sequence (whole entry)
As to the kind of experiment: Activation of human PPARalpha by GST pull down assay. The procedure, abridged:
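GST or GST-TIF2 Sepharose beads, pre-blocked with 1 µg/µl BSA, incubated with 20 ng in vitro translated [35S]-labeled PPARalpha with or without compound. Unbound translated protein washed off with immunoprecipitation buffer, then bound receptor detected.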

Test [4] deals with Rattus norvegicus. As to the kind of experiment: Reduction in plasma triglycerides in Wistar rat at 1 mg/kg, ip after 8 days. In kind it is functional, organism-based. Details: dose 1 mg/kg. An outline of the steps:
(§1)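 Normal Wistar rats, free-feeding, dosed 1 mg/kg i.p. daily for 8 days at dark-period onset. Compound suspended in Tween 80/saline. Body weight and plasma triglycerides compared with vehicle-treated rats; means ± SEM, n = 3-6, ANOVA.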

The test system of test [5] is Rattus norvegicus. Put plainly: Reduction in body weight of Wistar rat at 1 mg/kg, ip after 8 days. Format: functional, organism-based. Details: dose 1 mg/kg. The procedure, abridged: as §1
For test [6], the system named is Rattus norvegicus. Put plainly: Reduction in body weight gain in obese Zucker rat at 1 mg/kg, ip after 11 days. Format: functional, organism-based. Details: dose 1 mg/kg. The procedure, abridged: (§2)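 Genetically obese Zucker (fa/fa) rats, free-feeding, given 1 mg/kg i.p. daily for 11 days at dark-period onset, in Tween 80/saline. Cumulative relative weight gain (g/kg body weight, from day 1) and food intake compared with vehicle; means ± SEM, n = 3-6, ANOVA.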

The subject of test [7] is Rattus norvegicus. Put plainly: Reduction in food intake in obese Zucker rat at 1 mg/kg, ip after 11 days. Details: dose 1 mg/kg. In kind it is functional, organism-based. The procedure, abridged: as §2

Usually EC50 stands for the concentration giving half of the maximal effect. A lower EC50 goes with higher potency in that assay. As to `CCCCCCCCCCCCCCCCCCNS(N)(=O)=O`, the result in test [1] was inactive. The result in test [2] was Active. For the same compound, in test [3], the EC50 is above 10000 µM.

Turning to `CCCCCCCC/C=C\CCCCCCCCNS(=O)(=O)NCCC`, a half-maximal effect in test [3] (EC50) was put at 11 µM.

As for `CCCCCCCCCCCCCCCCNS(=O)(=O)NCCC`, the response in test [3] was half-maximal at 21 µM (EC50).

For `CCCCCCCCCCCCCCCCCCNS(=O)(=O)NCCC`, the outcome in test [4], in test [5], in test [1], in test [6] and in test [7] was Active. For the same compound, the EC50 in test [3] worked out at 0.1 µM.

Turning to `CCCCCCCC/C=C\CCCCCCCCNS(N)(=O)=O`, the EC50 in test [3] came out at 0.524 µM.

Take `CCCCCCCC/C=C\CCCCCCCC(=O)NCCO` [OLEOYLETHANOLAMIDE]: the outcome in test [1] was Active. The compound further gave an EC50 in test [3] of 0.11 µM.

As for `CCCCCCCCCCCCCCCCNS(N)(=O)=O`, the EC50 in test [3] is above 10000 µM.

As for `Cc1cccc(Nc2cc(Cl)nc(SCC(=O)O)n2)c1C`, in test [1], the result was Active.

Values taken from ChEMBL document CHEMBL1139843, “Novel sulfamide analogs of oleoylethanolamide showing in vivo satiety inducing actions and PPARalpha activation” (J Med Chem, 2007).
